# Test results reported in PubChem BioAssay AID588418 (The Scripps Research Institute Molecular Screening Center, 2011).
# Active and inactive are the calls of the source.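 How the source made its calls: active means IC50 at or below 1000 nM; inactive means IC50 above 1000 nM.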
# Molecular target: Protein-arginine deiminase type-4 (Homo sapiens) (UniProt Q9UM07)
# Assay: recombinant human PAD4 inhibitors – biochemical, BAEE substrate, citrulline absorbance, 7-point 0-10 µM, late-stage follow-up (AID 588418)
# Conditions: recombinant PAD4, BAEE citrulline colorimetric absorbance
# In short: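 Incubation: 15 min enzyme–compound pre-incubation plus 15 min substrate reaction, 37 °C; Assay system: recombinant PAD4; Amount: PAD4 at 0.2 µM; Doses: 7 points, 0–10 µM; Medium: Tris-HCl buffer pH 7.6 with 10 mM CaCl2 and 2 mM DTT; Technique: absorbance at 540 nm, colorimetric; Reagent: BAEE substrate at 10 mM.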
# Chain of Protein-arginine deiminase type-4 (Homo sapiens) (Q9UM07 whole entry, looked up): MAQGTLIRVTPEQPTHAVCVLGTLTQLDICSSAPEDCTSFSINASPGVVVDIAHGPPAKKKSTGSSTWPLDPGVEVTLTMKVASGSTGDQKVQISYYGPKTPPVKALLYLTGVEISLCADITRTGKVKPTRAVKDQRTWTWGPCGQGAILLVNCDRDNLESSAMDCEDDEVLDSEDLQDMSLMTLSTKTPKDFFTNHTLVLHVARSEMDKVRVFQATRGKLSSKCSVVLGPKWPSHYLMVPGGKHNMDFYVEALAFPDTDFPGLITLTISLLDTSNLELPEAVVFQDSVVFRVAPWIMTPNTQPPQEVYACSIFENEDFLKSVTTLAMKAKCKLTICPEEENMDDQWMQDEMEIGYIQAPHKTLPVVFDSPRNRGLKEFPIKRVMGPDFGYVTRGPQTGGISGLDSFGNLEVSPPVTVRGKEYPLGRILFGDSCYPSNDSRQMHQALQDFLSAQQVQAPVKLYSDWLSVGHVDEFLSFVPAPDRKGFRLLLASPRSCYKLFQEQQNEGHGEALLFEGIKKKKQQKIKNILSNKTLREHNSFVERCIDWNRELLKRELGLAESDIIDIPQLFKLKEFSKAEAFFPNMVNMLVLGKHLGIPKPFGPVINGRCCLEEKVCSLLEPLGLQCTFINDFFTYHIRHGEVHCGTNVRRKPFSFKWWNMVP
smiles,measurement,value
COC1=C(N)C(=O)c2ncccc2C1=O,IC50,inactive
